Test results taken from ChEMBL document CHEMBL4765230, “Discovery of Orally Efficacious Phosphoinositide 3-Kinase δ Inhibitors with Improved Metabolic Stability” (J Med Chem, 2016).

Assays:
[1] = Clearance in Sprague-Dawley rat at 1 mg/kg, iv measured over 24 hrs by LC/MS/MS analysis; assay type: ADME, organism-based; conditions: in vivo
Summary of the method: (§1)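 Intravenous 1 mg/kg and oral 5 mg/kg doses. Vehicle: 5% ethanol/55% PEG 400/40% water for rats and dogs; 5% ethanol/22% PEG 400/73% water for cynomolgus; 5% ethanol/25% PEG 400/70% water for rhesus. Half-life and MRT from iv; mean ± SD, n = 3 per route.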

[2] = Mutagenecity in Salmonella typhimurium by Ames test; assay type: toxicity; conditions: salmonella enterica subsp. enterica serovar typhimurium
[3] = In vivo inhibition of PI3Kdelta in Lewis rat model of Freund's incomplete adjuvant-induced arthritis at 1 mg/kg, po bid administered for 7 days at 12 hrs interval starting from day 10 to day 16 post-immunization relative to control; assay type: functional; conditions: 168 h, time 7 day
Summary of the method: (§2)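 CIA Lewis rats dosed orally twice daily for 7 days at 0.3, 1 or 3 mg/kg; blood/plasma drug levels taken on day 7, 12 h after final dose, and related to PI3Kδ inhibition at trough.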

[4] = Clearance in cynomolgus monkey at 1 mg/kg, iv measured over 24 hrs by LC/MS/MS analysis; assay type: ADME, organism-based, Macaca fascicularis; conditions: in vivo; summary of the method: as §1
[5] = biological target: T1, Phosphatidylinositol 4,5-bisphosphate 3-kinase catalytic subunit gamma isoform (Homo sapiens, UniProt P48736); test: Inhibition of human full length PI3K p110gamma using […] as substrate measured after 30 mins by TR-FRET assay
T1 sequence (P48736 whole entry, canonical isoform): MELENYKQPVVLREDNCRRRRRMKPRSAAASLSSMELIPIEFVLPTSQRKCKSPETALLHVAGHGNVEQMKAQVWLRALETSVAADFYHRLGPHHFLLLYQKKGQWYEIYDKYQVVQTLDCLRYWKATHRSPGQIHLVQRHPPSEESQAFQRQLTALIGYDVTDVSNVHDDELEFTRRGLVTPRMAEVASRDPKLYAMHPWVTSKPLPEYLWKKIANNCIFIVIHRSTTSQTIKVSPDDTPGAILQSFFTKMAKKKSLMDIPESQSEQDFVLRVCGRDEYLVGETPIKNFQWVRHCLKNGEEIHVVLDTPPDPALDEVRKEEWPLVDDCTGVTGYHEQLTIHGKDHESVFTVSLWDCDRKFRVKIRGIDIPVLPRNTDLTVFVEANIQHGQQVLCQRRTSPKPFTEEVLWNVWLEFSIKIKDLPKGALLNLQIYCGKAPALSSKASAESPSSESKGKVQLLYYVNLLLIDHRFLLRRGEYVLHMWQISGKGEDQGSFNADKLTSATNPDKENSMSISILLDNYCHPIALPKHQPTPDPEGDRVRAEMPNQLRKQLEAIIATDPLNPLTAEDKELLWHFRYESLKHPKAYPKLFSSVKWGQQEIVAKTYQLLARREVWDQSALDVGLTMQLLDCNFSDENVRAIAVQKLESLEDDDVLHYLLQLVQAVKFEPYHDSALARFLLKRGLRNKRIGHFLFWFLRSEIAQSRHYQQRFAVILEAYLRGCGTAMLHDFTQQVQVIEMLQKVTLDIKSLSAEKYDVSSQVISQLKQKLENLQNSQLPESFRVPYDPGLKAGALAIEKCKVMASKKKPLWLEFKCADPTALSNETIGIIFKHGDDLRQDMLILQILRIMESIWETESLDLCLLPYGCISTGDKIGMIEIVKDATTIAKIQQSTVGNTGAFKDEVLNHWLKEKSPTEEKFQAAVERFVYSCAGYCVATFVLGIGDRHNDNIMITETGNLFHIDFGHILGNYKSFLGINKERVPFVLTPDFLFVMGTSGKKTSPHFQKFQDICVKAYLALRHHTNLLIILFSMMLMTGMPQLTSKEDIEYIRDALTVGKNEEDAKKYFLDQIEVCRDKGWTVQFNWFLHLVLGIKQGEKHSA

[6] = biological target: T1, Phosphatidylinositol 4,5-bisphosphate 3-kinase catalytic subunit gamma isoform; test: Inhibition of PI3K p110gamma in human basophil assessed as reduction in fMLP-induced basophil activation in presence of 25% serum by flow cytometry analysis; assay type: tissue-based
Summary of the method: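 Basophil activation via fMLP (p110γ) in 25% serum or in isolated WBCs in low serum, with increasing compound concentrations. Anti-CD63-FITC/anti-CCR3-PE staining; ≥150 (25% serum) or ≥75 (low serum) CCR3-high basophils gated; % CD63-positive normalized to 0.3% DMSO vehicle; concentration corrected for reagent dilution.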

[7] = biological target: T2, Phosphatidylinositol 4,5-bisphosphate 3-kinase catalytic subunit delta isoform (Homo sapiens, UniProt O00329); test: Inhibition of PI3Kdelta in human whole blood assessed as inhibition of BCR-induced B-cell activation
T2 sequence (O00329 whole entry): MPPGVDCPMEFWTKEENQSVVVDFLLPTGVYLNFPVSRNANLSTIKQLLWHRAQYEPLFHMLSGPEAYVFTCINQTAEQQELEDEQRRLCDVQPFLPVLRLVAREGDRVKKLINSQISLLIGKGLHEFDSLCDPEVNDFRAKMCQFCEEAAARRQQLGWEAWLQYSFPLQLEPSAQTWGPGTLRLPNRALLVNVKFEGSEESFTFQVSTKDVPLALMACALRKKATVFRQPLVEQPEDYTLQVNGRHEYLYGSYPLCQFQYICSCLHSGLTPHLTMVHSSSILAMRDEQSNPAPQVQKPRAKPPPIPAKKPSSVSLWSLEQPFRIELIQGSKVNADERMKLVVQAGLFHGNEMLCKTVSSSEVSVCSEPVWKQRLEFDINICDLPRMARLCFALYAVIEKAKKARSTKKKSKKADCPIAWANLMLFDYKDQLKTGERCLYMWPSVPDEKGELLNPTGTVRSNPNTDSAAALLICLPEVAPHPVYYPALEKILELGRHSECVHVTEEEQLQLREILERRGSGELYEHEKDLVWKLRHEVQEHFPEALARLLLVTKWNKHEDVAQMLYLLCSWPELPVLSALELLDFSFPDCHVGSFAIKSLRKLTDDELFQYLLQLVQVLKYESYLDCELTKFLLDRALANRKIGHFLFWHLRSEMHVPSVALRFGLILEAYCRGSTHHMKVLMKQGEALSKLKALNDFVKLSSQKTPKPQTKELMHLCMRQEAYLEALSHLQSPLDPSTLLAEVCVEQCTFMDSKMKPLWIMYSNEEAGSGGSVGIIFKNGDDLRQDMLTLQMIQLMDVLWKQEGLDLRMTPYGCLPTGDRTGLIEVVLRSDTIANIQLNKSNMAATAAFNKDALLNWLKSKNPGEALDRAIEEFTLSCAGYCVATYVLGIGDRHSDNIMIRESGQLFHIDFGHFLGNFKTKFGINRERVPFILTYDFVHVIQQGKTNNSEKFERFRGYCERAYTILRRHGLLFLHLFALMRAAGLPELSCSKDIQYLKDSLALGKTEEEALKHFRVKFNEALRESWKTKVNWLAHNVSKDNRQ

[8] = Clearance in dog at 1 mg/kg, iv; assay type: ADME, organism-based, Canis lupus familiaris; conditions: in vivo
[9] = biological target: T2, Phosphatidylinositol 4,5-bisphosphate 3-kinase catalytic subunit delta isoform; test: Inhibition of PI3K p110delta in human basophil assessed as reduction in anti-FCepsilonR1 mAb-induced basophil activation preincubated for 60 mins followed by anti-FCepsilonR1 mAb stimulation and measured after 25 mins in presence of 25% serum by flow cytometry analysis; assay type: tissue-based
[10] = biological target: Phosphatidylinositol 4,5-bisphosphate 3-kinase catalytic subunit beta isoform (Homo sapiens, UniProt P42338); test: Inhibition of PI3K p110beta in human PC-3 cells assessed as reduction in AKT phosphorylation at S473 residue measured after 2 hrs by TR-FRET analysis; assay type: cell-based
Phosphatidylinositol 4,5-bisphosphate 3-kinase catalytic subunit beta isoform, sequence (P42338 whole entry, canonical isoform): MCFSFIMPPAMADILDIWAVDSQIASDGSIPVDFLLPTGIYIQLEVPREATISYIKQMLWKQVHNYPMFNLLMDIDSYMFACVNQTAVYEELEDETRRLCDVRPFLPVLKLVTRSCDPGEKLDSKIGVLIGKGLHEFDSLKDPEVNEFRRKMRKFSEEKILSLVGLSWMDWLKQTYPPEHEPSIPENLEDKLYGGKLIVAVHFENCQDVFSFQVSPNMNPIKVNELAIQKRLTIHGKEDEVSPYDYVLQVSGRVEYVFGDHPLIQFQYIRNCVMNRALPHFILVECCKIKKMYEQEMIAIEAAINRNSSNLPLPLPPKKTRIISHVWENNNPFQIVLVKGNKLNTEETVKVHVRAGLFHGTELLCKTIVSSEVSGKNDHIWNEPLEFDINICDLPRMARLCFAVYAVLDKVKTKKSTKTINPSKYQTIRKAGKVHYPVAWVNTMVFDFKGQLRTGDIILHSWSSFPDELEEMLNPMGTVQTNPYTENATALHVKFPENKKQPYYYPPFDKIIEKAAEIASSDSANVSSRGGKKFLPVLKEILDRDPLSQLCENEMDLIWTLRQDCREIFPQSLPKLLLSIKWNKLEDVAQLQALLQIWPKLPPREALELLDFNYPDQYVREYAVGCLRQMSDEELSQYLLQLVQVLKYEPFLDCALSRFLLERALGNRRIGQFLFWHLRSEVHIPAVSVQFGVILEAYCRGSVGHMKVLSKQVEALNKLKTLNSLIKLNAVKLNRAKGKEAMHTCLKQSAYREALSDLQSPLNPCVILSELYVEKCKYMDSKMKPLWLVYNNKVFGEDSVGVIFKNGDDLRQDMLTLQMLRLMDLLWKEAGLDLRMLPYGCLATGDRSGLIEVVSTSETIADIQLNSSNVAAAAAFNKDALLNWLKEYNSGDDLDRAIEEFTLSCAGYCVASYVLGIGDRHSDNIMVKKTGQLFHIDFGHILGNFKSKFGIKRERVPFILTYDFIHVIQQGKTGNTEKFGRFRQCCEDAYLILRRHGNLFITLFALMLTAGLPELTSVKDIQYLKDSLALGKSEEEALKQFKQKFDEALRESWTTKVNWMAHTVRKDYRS
Summary of the method: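 PC3 cells quiesced 2 h at 37 °C/5% CO2 in DMEM with 0.1% FBS/1% PSG, then plated at 25 000 cells/well onto prespotted compound dilutions and incubated 2 h. Lysates were read for Akt and phospho-Akt S473 by TR-FRET (Eu-cryptate Akt donor, d2 phospho-Akt acceptor). Data normalized to 1 μM wortmannin and DMSO controls; four-parameter fit; triplicate; geometric mean.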

[11] = In vivo inhibition of PI3Kdelta in Lewis rat model of Freund's incomplete adjuvant-induced arthritis at 3 mg/kg, po bid administered for 7 days at 12 hrs interval starting from day 10 to day 16 post-immunization relative to control; assay type: functional; conditions: 168 h, time 7 day; summary of the method: as §2
Rattus norvegicus [12] = test: (§3) Antiarthritic activity in Lewis rat model of Freund's incomplete adjuvant-induced arthritis assessed as inhibition of bone resorption at 0.3 to 3 mg/kg, po bid administered for 7 days at 12 hrs interval starting from day 10 to day 16 post-immunization by microscopic analysis relative to control; assay type: functional; design: scale not given: the % may be the effect or the level left; conditions: dose 0.3-3 mg/kg, time 7 day
Summary of the method: (§4)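 Female Lewis rats with established collagen-induced arthritis dosed orally twice daily for 7 days at 0.3, 1 and 3 mg/kg, starting day 10 after second collagen immunization. Joint histopathology scored for pannus formation, cartilage damage, bone resorption and periosteal bone formation; ED50 derived. n = 8/treatment group, n = 4 normal controls.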

[13] = Volume of distribution at steady state in rat at 1 mg/kg, iv; assay type: ADME, organism-based; conditions: in vivo, read-out: Vdss
Summary of the method: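 Rats and dog received 1 mg/kg intravenously, formulated in 12% w/v Captisol in water. Volume of distribution was taken at steady state from the iv plasma profile. Three animals per dosing route.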

Rattus norvegicus [14] = test: as §3, with “inhibition of […] bone formation” for “inhibition of bone resorption”, “peritoneal bone formation at 0.3” for “of bone resorption at 0.3”; assay type: functional; design: scale not given: the % may be the effect or the level left; conditions: dose 0.3-3 mg/kg, time 7 day; summary of the method: as §4

N#Cc1c(N)nc(N)nc1N[C@H](c1nc2c(F)ccc(Cl)c2c(=O)n1-c1cccnc1)C1CC1 [GS-9901]
clearance [1]: 7.17 mL/min/kg | Activity [2]: Non-Toxic | inhibition in vivo at 1 mg/kg [3]: 80% | clearance [4]: 6.83 mL/min/kg | IC50 [5]: 190 nM | EC50 [6]: 581 nM | EC50 [7]: 2.4 nM | clearance [8]: 9 mL/min/kg | EC50 [9]: 1.3 nM | EC50 [10]: 42 nM | inhibition in vivo at 3 mg/kg [11]: > 90% | Activity (Rattus norvegicus [12]): 50% | Vd [13]: 0.83 L/kg | Activity (Rattus norvegicus [14]): 48%
